Screens: PubChem BioAssay, Broad Institute
Cneo AK release: Cryptococcus neoformans lysis via adenylate kinase release | C. neoformans lysis, adenylate kinase release luminescence, 4 h; normalised: neutral wells 0, clomiphene wells 100 | lysis activity, % at 15 µM | hit rate 0.2% among 360,000;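 active means mean lysis activity across replicates of at least 80%, whatever share of replicates individually reach that level; inactive means mean lysis activity below 80%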
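Material – log-phase Cryptococcus neoformans yeast cells · Input – 5 × 10^6 yeast cells/mL · Medium – fresh YPD growth medium · Doses – single compound concentration per well · Timing – static 4 h at 37 °C with compound, 1 h detection · Detection – adenylate kinase release luminescence · Read-out – signal increase indicating cell lysis · Control set – Clomiphene as positive lysis control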
MITF TRPM1 HTS: activators of MITF-driven TRPM1 promoter activity in SK-MEL-5 cells; SK-MEL-5 TRPM1-promoter luciferase, 24 h; % of positive control, neutral wells = 0; activation, % at 12.5 µM; hit rate 0.75% among 300,000;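 active means mean activation of at least 80% with every replicate also reaching 80%; inconclusive means mean reaches 80% but some replicate falls short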;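 further: 0% = neutral control wells and 100% = parthenolide positive control wells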
PGC1a acetyl inh: modulators of PGC1a acetylation | U2OS PGC1a acetylation, AlphaScreen anti-acetyl-lysine; with virally co-expressed GCN5 acetyltransferase | inhibition, % at 15.6 µM | hit rate 0.17% among 350,000;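 active means every replicate shows inhibition of at least 40%; inconclusive means mean inhibition at least 40% but some replicate below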;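 further: 0% = neutral control wells and 100% = positive control wells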
Wnt bcat act: activators of Wnt/beta-catenin signaling | Wnt/beta-catenin reporter cell assay, activator, plate reader | activation, % at 9.35 µM | hit rate 1.2% among 300,000 | AID 743398; in the data active means activation above about 30%, passing the limit was not always enough; inconclusive means no clear call, values can overlap the other calls;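 further: 0% = neutral control wells and 100% = positive control wells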
Starred values were filed as active, the others as inactive; ? = inconclusive; · = no result given; ! = not active in a repeat. Hits are enriched below; roughly 1.5% of the tested compounds scored in any of these assays.

SMILES	Cneo AK release	MITF TRPM1 HTS	PGC1a acetyl inh	Wnt bcat act
Cc1ccc(NC(=O)CC(=O)c2ccccc2)cc1C	-2	144*	·	-1
COc1cccc(-c2ccc([C@@H]3[C@H]4CN(C(=O)c5ccncc5)CC(=O)N4[C@H]3CO)cc2)c1	·	·	-3	·
[O-][N+](=Cc1ccccc1)c1ccc(Cl)cc1	·	71	·	38*
Cc1cc2c(cc1C)CN(c1ccccc1)C2	-6	96*	-9	49*
COc1ccc(C(=O)O/N=C(\N)c2ccc(Br)cc2)cc1	3	57	-1	35*
CCc1ccc(NC(=O)c2cc(-c3ccco3)on2)cc1	·	101*	14	·
COC(=O)C(=CC(=CN(C)C)C=C(C(=O)OC)C(=O)OC)C(=O)OC	9	8	13	38*
O=C(Nc1ccc(O)cc1)c1c(O)c2c([nH]c1=O)CCCC2	·	86*	0	21
COC(=O)/C(=C\Nc1cccc(Cl)c1C)c1ncc(C(F)(F)F)cc1Cl	·	-4	41*	·
C[C@H](CO)N1C[C@H](C)[C@@H](CN(C)CC2CCCC2)Oc2cc(C#CCN(C)C)ccc2S1(=O)=O	·	·	-6	·
CN(Cc1nccs1)C(=O)c1ccc2nc(Cc3ccccc3F)oc2c1	10	113*	·	26
CCCNC(=O)C[C@@H]1CC[C@H]2[C@@H](COC[C@H](O)CN2C(=O)Nc2cccc(Cl)c2)O1	-2	·	3	·
O=C(c1ccc(-c2cc(Cl)ccc2Cl)o1)N1CCOCC1	-1	44	0	9
Cc1ccc(NC(=O)CC2SC(=O)N(c3ccccc3)C2=O)cc1 (configuration not stated)	-4	-11	-6	33*
O=C(NC1CCCCC1)N[C@@H]1CC[C@@H](CCNS(=O)(=O)c2ccccc2)O[C@H]1CO	-1	·	2	·
CCCCS(=O)(=O)/C=C\C1C2C=CC(C2)C1S(=O)(=O)CCCC (configuration not stated)	2	9	-34	1
CC1Cc2ccccc2N1C(=O)COC(=O)/C=C/c1ccc(F)cc1 (configuration not stated)	0	-7	6	-1
COc1cccc(S(=O)(=O)Nc2ccc3c(c2)C(=O)N(C)C[C@@H](OC)[C@@H](C)CN(C(=O)Cc2cccnc2)[C@@H](C)CO3)c1	2	·	3	·
O=C(CNC(=O)c1cn2ccccc2n1)Nc1ccc(F)c(F)c1	-5	78	·	35*
COc1ccc(/C(N)=N/OC(=O)c2ccc3ccccc3c2)cc1OC	0	·	7	3
Cc1ccc2nc(NCc3ccccc3)[nH]c2c1	-3	11	-5	20
Cc1ccc(-n2c(O)c(C=NC3CCS(=O)(=O)C3)c3ccccc3c2=O)c(C)c1 (configuration not stated)	·	-2	57*	-1
O=C(c1ccccc1)n1ccc(-c2cnc(-c3ccccc3)s2)n1	·	43	-16	·
Cc1cc(N=Nc2ccccc2)cc(C)c1NC(=O)C(F)(F)F	·	107*	·	43*
C[C@@H]1CN([C@H](C)CO)C(=O)c2cc(-c3cccc(C(=O)N(C)C)c3)cnc2O[C@H]1CN(C)S(=O)(=O)c1ccccc1	3	·	1	·
SMILES	Cneo AK release	MITF TRPM1 HTS	PGC1a acetyl inh	Wnt bcat act
Cc1nc2sc(-c3ccccc3)cc2c(=O)n1-n1cccc1	-4	102*	·	·
C[C@@H]1CCCCO[C@H](CN(C)C(=O)Nc2ccccc2)[C@@H](C)CN([C@@H](C)CO)C(=O)c2cc(NS(=O)(=O)c3cccs3)ccc2O1	-3	·	-1	·
CO[C@H]1CN(C)C(=O)c2cc(NC(=O)C3CCC3)ccc2OC[C@@H](C)N(Cc2ccc(F)cc2)C[C@H]1C	1	·	·	·
COc1ccc2oc(C(=O)c3ccccc3)c(N)c2c1	·	·	·	74*
CC1Cc2ccccc2N1C(=O)/C=C/c1cccc(F)c1 (configuration not stated)	-15	96*	4	14
Cc1ccc(/C(N)=N/OC(=O)c2ccco2)cc1	0	·	-62	?
Cc1noc(C)c1NC(=O)Nc1ccc2c(c1)C(=O)N([C@@H](C)CO)C[C@@H](C)[C@H](CN(C)S(=O)(=O)c1ccc(Cl)cc1)OCCCC[C@@H](C)O2	5	·	-2	·
O=C(C[C@@H]1CC[C@@H]2[C@H](COC[C@@H](O)CN2C(=O)c2ccccc2)O1)NCc1cccc(F)c1	3	·	-9	·
Cc1cnc(C(=O)Nc2ccc(C(C)C)cc2)cn1	·	131*	·	39*
O=C(/C=C/c1ccccc1)NCCC1=CCCCC1	-3	40	10	28
O=C(C=Cc1ccccc1)c1c[nH]c2ccccc2c1=O	-1	-47	29	1
COc1ccccc1OCc1nc2ccccc2[nH]1	-1	?	0	64*
CC(C)NC(=O)Nc1ccc2c(c1)C(=O)N([C@@H](C)CO)C[C@H](C)[C@@H](CN(C)S(=O)(=O)c1cccs1)OCCCC[C@H](C)O2	87*	·	-2	·
CCN1[C@@H]2Cn3c(ccc(-c4ccccc4F)c3=O)[C@H]1[C@@H](C(=O)N1CCCCC1)[C@@H]2CO	-1	·	·	·
C=CCNC(=S)NNc1nc2c(c(=O)[nH]1)C1(CCCC1)Cc1ccccc1-2	·	0	·	52*
CCOc1cc(C2NN=C(c3ccc(C)cc3)S2)ccc1O (configuration not stated)	·	68	·	63*
C[C@@H]1CN([C@H](C)CO)C(=O)c2cc(NS(=O)(=O)c3ccc(F)cc3)ccc2O[C@@H](C)CCCCO[C@H]1CN(C)S(=O)(=O)c1ccccc1	·	·	-1	·
Cc1cccc(-c2nnc(-c3cccc4ccccc34)o2)c1	-29	13	3	51*
Cc1ccc(/C=C/C(=O)c2ccccc2)cc1	3	97*	20	·
O=C(COC(=O)c1ccc(Cl)s1)c1cc2ccccc2o1	-1	·	-2	0
O=C(c1coc2ccc(O)cc12)C1CC1	2	12	·	·
C=CCc1c(C)nc2c(-c3ccccc3)cnn2c1N1CCOCC1	0	76	-4	40*
Cc1noc(C)c1S(=O)(=O)Nc1ccc2c(c1)C(=O)N([C@H](C)CO)C[C@H](C)[C@H](CN(C)C(=O)CCC(F)(F)F)OCCCC[C@@H](C)O2	0	·	0	·
COCC(=O)N(C)C[C@H]1Oc2cc(-c3ccccc3F)ccc2S(=O)(=O)N([C@H](C)CO)C[C@H]1C	9	·	-9	·
CNC(=O)C[C@H]1CC[C@@H]2[C@H](COC[C@H](O)CN2S(=O)(=O)c2ccc(Oc3ccccc3)cc2)O1	4	·	1	·
SMILES	Cneo AK release	MITF TRPM1 HTS	PGC1a acetyl inh	Wnt bcat act
CCCn1c(=S)[nH]c2cc(Cl)ccc21	151*	-10	3	0
O=S(=O)(c1ccc(F)cc1)N1CCCCN2[C@@H](CO)[C@H](c3ccc(-c4ccccc4F)cc3)[C@@H]2C1	-1	·	-15	·
CCC(=O)Nc1cccc(NC(=S)NC(=O)c2cccs2)c1	·	86*	1	·
COc1ccc(S(=O)(=O)Nc2ccc3c(c2)CC(=O)N([C@@H](C)CO)C[C@@H](C)[C@@H](CN(C)Cc2ccc(C(=O)O)cc2)O3)cc1	-5	·	12	·
COc1cc(OC)cc(C(=O)OCC(=O)NCc2ccco2)c1	-1	-4	0	47*
COc1ccc(CN(C)C[C@@H]2OCCCC[C@H](C)Oc3ccc(NC(=O)c4ccccc4)cc3C(=O)N([C@H](C)CO)C[C@@H]2C)cc1	-8	·	2	·
CN(C)CC(=O)N1[C@@H]2c3ccc(C4=CCCCC4)c(=O)n3C[C@@H]2[C@@H](CO)[C@@H]1C(=O)Nc1nccs1	-3	·	·	·
COc1ccc(S(=O)(=O)Nc2cccc3c2O[C@H](CN(C)S(=O)(=O)c2ccc(F)cc2)[C@H](C)CN([C@@H](C)CO)C3=O)cc1	0	·	12	·
CS(=O)(=O)Nc1ccc2c(c1)[C@@H]1C[C@@H](CC(=O)N3CCCCC3)O[C@@H](CO)[C@@H]1O2	-1	·	2	·
COc1ccc(NC(=O)Nc2ccc3c(c2)C(=O)N([C@H](C)CO)C[C@H](C)[C@@H](CN(C)S(=O)(=O)c2c(C)noc2C)OCCCC[C@H](C)O3)cc1	-1	·	-6	·
